# Assay results as given in the EternaBench riboswitch data.
# Test system: MS2 coat protein
# Experiment: apparent Kd, MS2 coat protein; higher = weaker binding; RNA-MaP array; FMN 200 µM where present
# Summary of the method: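 Stalled E. coli RNA polymerase transcribed the designs on Illumina sequencing-chip clusters. SNAP-549-labelled MS2 coat protein was titrated from 0.7 or 1.5 nM, doubling to 3 µM, without and then with constant ligand, in 100 mM Tris-HCl pH 7.5, 80 mM KCl, 4 mM MgCl2, BSA, DTT, yeast tRNA and Tween-20. Per-cluster binding curves were fitted to green signal normalised to red-channel RNA signal and control-cluster median Fmax. The apparent Kd is the median of the filtered fits.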
# [1] = designed as: OFF switch for flavin mononucleotide, no ligand
# [2] = ligand present: flavin mononucleotide, designed as: OFF switch for flavin mononucleotide
# [3] = designed as: ON switch for flavin mononucleotide, no ligand
# [4] = ligand present: flavin mononucleotide, designed as: ON switch for flavin mononucleotide
Sequence,apparent Kd [1],apparent Kd [2],apparent Kd [3],apparent Kd [4]
CGAGUGUGAGGAUAUCCAGCCGGUGGGAUUACGUCGACGCUGGAGAAGGCACAUGAGGAUCACCCAUGUGGACA,0.111 µM,0.234 µM,–,–
CGAUAACAUAGUUAUCAGUAACGGACAUGAGGAUCACCCAUGUAGGAUAUGUUACUCAACGAGUAACAGAAGGACAUGAGUCUU,0.0192 µM,0.0912 µM,–,–
CGAUAGGACAGAGGAUAUACACAUGAGGAUCACCCAUGUAAUUACAAUUCUUAAGAUUCAAACAUGUAGAAGGCUGUCCUAUCG,0.0359 µM,0.0131 µM,–,–
CGAUAUACGAUGGACGGAAACGUACAUGAGGAUCACCCAUGUAGAAGGCGAUCCGCAACGCGGAUUGAGGAUAUAUACCACACA,0.0238 µM,0.0233 µM,–,–
CGAUCUUCAGUCAGGAUAUGCUGGCACGAAGAGUUGUAGAAGGGACAUGAGGAUCACCCAUGUCGGACGUUGUA,0.019 µM,0.0174 µM,–,–
CGAUGACAAAGUCAUCGAUAACGAACAUGAGGAUCACCCAUGUAGGAUAUGCUACUCAAAGAGUAGCAGAAGGACAUGUGUCUU,0.0317 µM,0.154 µM,–,–
CGAUGACACAGUCAUCCAAUACGAACAUGAGGAUCACCCAUGUAGGAUAUGCUACUCAAAGAGUAGCAGAAGGACAUGUGCCUU,0.0384 µM,0.159 µM,–,–
CGAUGUUAUGUCAGGAUAUACAUUGCGAAAGCAAUGUAGAAGGGACAUGAGGAUCACCCAUGUCCUAACCAUCG,0.0131 µM,0.0171 µM,–,–
CGCAACUCAGAUCUGUUAAACAUGAGGAUCACCCAUGUAUUGAGAAGGAGGAAGAAGAGAGAUUCCUAGGAUAUCAGAGUUGCG,0.00662 µM,0.00698 µM,–,–
CGCAACUUUUCUCAUGUAAACAUGAGGAUCACCCAUGUAAUGAGAAGGAGGAGGAAGAGAGAAUCCUAGGAUAUCAGAGUUGCG,0.00712 µM,0.00601 µM,–,–
CGCAAGUAUACAUGAGGAUCACCCAUGUCAGAAAGGGUAAUCAGAAGGUACUAUUAGAGAAAGAGUAAGGAUAUGAAAUUUGCG,–,–,0.747 µM,0.125 µM
CGCACUGAUAGAGGAUAUGUUUUACAUGAGGAUCACCCAUGUGUACAAGGAUUAAUAUAUAAGUAACAGAAGGCUAUUUGUGCG,0.00655 µM,0.00585 µM,–,–
CGCAUCUCCUCAAUUCCUUCACAUGAGGAUCACCCAUGUAGGGAGGAUAUGCAAGCCUAUUGGCGGCAGAAGGCCCUGCAAUGG,0.0729 µM,0.0674 µM,–,–
CGCAUGCGUAGUAUUAGUUGCUGACAGGAUAUGACAUGAGGAUCACCCAUGUGAAUUAAGAAGAGUCAGAAGGGUCACGUUGCG,0.0116 µM,0.0106 µM,–,–
CGCCGACAUGAGGAUCACCCAUGUCACAUCUGGUCAGGAUAUGGUAUGAUUUGGCUAUUGCCAGAAGGGACCUCAG,–,–,0.0489 µM,0.028 µM
CGCCUCAGUUCAGGAUAUGUAUGGGUCUAACGAACAGAAGGGAACAUGAGGAUCACCCAUGUAAAUAGGGCCAAAGGCUAGAUC,0.0417 µM,0.175 µM,–,–
CGCCUGGGAGGAUAUCCAAUAUAUGACAUGAGGAUCACCCAUGUUUCCACUCGUACCUCCGGAGAAGGCCCUGCGU,0.0222 µM,0.0235 µM,–,–
CGCGAUGCGGUUGGCCCUGGGCGAGAGGAUAUGGGCAGCAGGACAUGAGGAUCACCCAUGUUCUCUCAGAAGGCUCGAGCAGGC,–,–,0.247 µM,0.0245 µM
CGCGCGUCGACAGGAUAUACAGAUUGGCUCCGGUACAUGAGGAUCACCCAUGUAGAAGGGUCACGCACGGAUAGUACAUUAUUA,0.00844 µM,0.028 µM,–,–
CGCUAAGAGAACGAUACGAAUAGACAUGAGGAUCACCCAUGUAGAAGGACAACGGAAUAAACGUUGUAGGAUAUACAUUUAGCG,0.0174 µM,0.0453 µM,–,–
CGCUAAGAUGGGUCUAAUGGACCACAGGAUAUGCUUGUACAUGAGGAUCACCCAUGUAAUAUUGUGCAGAAGGGUGGAUUCGCG,–,–,0.0665 µM,0.0108 µM
CGCUACGUUUCGUAGCAGCUAGGUGAGGAUAUUCAAUUUUUCACAUGAGGAUCACCCAUGUAUGUGAAGAAGGCGCCUAGAAAC,–,–,0.0108 µM,0.00481 µM
CGCUGUCACGCAGGAUAUGCAUUGGAUUACAAUGCAGAAGGGCGAUUACAUGAGGAUCACCCAUGUGUUGACAGUGAAGAAGAG,–,–,1.24 µM,0.0806 µM
CGCUGUCACGCAGGAUAUGCAUUGGAUUCCAAUGCAGAAGGGCGAUUACAUGAGGAUCACCCAUGUGCUGACAGUGAAGAAGAG,–,–,1.3 µM,0.0659 µM
CGCUGUCAUGCAGGAUAUGCAUUGGAUUACAAUGCAGAAGGGCGAUUACAUGAGGAUCACCCAUGUGUAGACAGUGAAGAAGAC,–,–,0.167 µM,0.0119 µM
CGCUGUCUCGCAGGAUAUGCAUUGGAUUACAAUGCAGAAGGGCGAUUACAUGAGGAUCACCCAUGUGUUGACAGUGAAGAAGAG,–,–,0.114 µM,0.0216 µM
CGGCCCGAUCGAGGAUAUAAGUCUAGGACAUGAGGAUCACCCAUGUAUGUCUUAGAAGGCGAUCGGGCCAGCCUGUUACAGGCA,–,–,0.0285 µM,0.00643 µM
CGGGAGUCAGGAUAUACGAACAUGUCGCCAGAUGUCAAGGUACAUGAGGAUCACCCAUGUAGAAGGGAGGAGGG,0.0605 µM,0.0327 µM,–,–

Sequence,apparent Kd [1],apparent Kd [2],apparent Kd [3],apparent Kd [4]
CGGGAUCCGAAGGGCGAAAGCCCACAUGAGGAUCACCCAUGUAGAAGGCGGGCCGCAACGCGGCCCGAGGAUAUACAGGAUCCA,0.0179 µM,0.037 µM,–,–
CGGGUCUGAGGAUAUCCAUCUUCAUACAUGAGGAUCACCCAUGUUUACCUUUGGGUUUCUGGAGAAGGCAGUUUUC,0.0483 µM,0.073 µM,–,–
CGGUAAACCACAGGAUAUGGCUAGUAUAACUAGCCAGAAGGGUGGUCGAAACCAUGUAAAUACAUGAGGAUCACCCAUGUAUCC,–,–,0.496 µM,0.0476 µM
CGGUAUCGACAGAAGGACGUAGCACAUGAGGAUCACCCAUGUCCGUAAUGUAGGAUAUGUACGGCCGAUCUCACGCAACACUAA,–,–,0.0371 µM,0.013 µM
CGGUGCUGAGGAUAUACAUGAGGAUCACCCAUGUGUGCCAGCUAGAAGACUGGCACUUGUAGAAGGCAGUACUG,0.0114 µM,0.0205 µM,–,–
CGUCCACAUGAGGAUCACCCAUGUGAGGAUAUCCAUACCCACAACCAAUACACAUUAUGGAGAAGGCACACACA,0.0202 µM,0.0199 µM,–,–
CGUCGAAAUGUAGGAUAUCUGCACGAUUAGUGCAGAGAAGGACAUGAGGAUCACCCAUGUAGAUCACGACGAAUUAAUUUAAUU,0.0607 µM,0.48 µM,–,–
CGUCUGUGAGGAUAUGGUAUCGUUUACAUGAGGAUCACCCAUGUUUCAUGGGACUAGAGACUAGAAGGUACUGACG,1.31 µM,0.87 µM,–,–
CGUGAAGGCUGGCCGAUAUAGUCGAGAAGGGUCCACAUGAGGAUCACCCAUGUGAGCCUUGGUGGACAGGAUAUCGAUGGCCGU,0.0467 µM,0.0152 µM,–,–
CGUGACGACAUAGGAUAUUGUUACAUGAGGAUCACCCAUGUCAACCAUUUAUCUCAAAUUGUUGACAAGAAGGAUGUGGUCACG,–,–,0.0326 µM,0.0116 µM
CGUGCGUAUGUGAGGAUAUGCUGGUCCUUGGAUCGGCAGAAGGCACAUGAGGAUCACCCAUGUGGUGUCGUGCA,0.377 µM,0.0303 µM,–,–
CGUGCGUAUGUGAGGAUAUGCUGGUCCUUGGCUCGGCAGAAGGCACAUGAGGAUCACCCAUGUGGUGUCGUACC,0.0219 µM,0.0586 µM,–,–
CGUGCGUCGACAGGAUAUACAGAUUGGCUCCGGUACAUGAGGAUCACCCAUGUAGAAGGGUCACGCACAGUUAGUUCGUUAUUA,0.00852 µM,0.0379 µM,–,–
CGUGCGUCGACAGGAUAUACAGAUUGGCUCCGGUACAUGAGGAUCACCCAUGUAGAAGGGUCACGCACGGAUAGUUCGAUAUUA,0.00936 µM,0.0431 µM,–,–
CGUGCUAUGUAGAAGGCAGAUCUGAUUCAGAUCUGAGGAUAUACAUGAGGAUCACCCAUGUUAUGCACCAGCACGAGAGUGCAA,0.00631 µM,0.0105 µM,–,–
CGUGGACUAGGAUAUUUACGAGGCUACAUGAGGAUCACCCAUGUGUUCUCGAGUACCAUGAAAGAAGGAGUAGCGA,0.0126 µM,0.014 µM,–,–
CGUUAUGAUAGAGGAUAUGUAAUACAUGAGGAUCACCCAUGUCACAUGGACAUUGUUUCUAAUUUACAGAAGGCUAUCCUUUCG,0.0203 µM,0.0163 µM,–,–
CGUUCACAUGAGGAUCACCCAUGUCAGAUUUGGUCAGGAUAUGGUCUGCUUCCGCUAUUGCCAGAAGGGACUUUUG,–,–,0.0289 µM,0.0227 µM
CGUUGACAUGAGGAUCACCCAUGUCAGAUCUGGUCAGGAUAUGGUGUGGUUUGGCUAUUGCCAGAAGGGACGUCUG,–,–,0.0431 µM,0.0468 µM
CUAAAACAUGAGGAUCACCCAUGUCAACAAAGUCGAGGAUAUGGGCAAAUAAAAUAAGAACCAGAAGGCGAAUAAC,–,–,0.409 µM,0.0362 µM
CUAAAUCAUGUAGGAUAUGCGUGGCGAAGCUAUGCAGAAGGACAUGAGGAUCACCCAUGUCAAAAUUUCUGCGUACAGACGGAA,0.0155 µM,0.0307 µM,–,–
CUAAAUCAUGUAGGAUAUGCGUGGCGAAGCUAUGCAGAAGGACAUGAGGAUCACCCAUGUCUUUCUGUCUGCGUACAGACGGAA,0.0235 µM,0.135 µM,–,–
CUACCUUAUGAGAAGGCGGUCAUGAAACAUGAUCGAGGAUAUCAUGUAAACAUGAGGAUCACCCAUGUAUGGGUAUUAUGGUAU,–,–,0.146 µM,0.0264 µM
CUAUAUAAUACCUCAUGUACAUGAGGAUCACCCAUGUUAACUUAGGAUAUAUUUAUAUUAAUAAAGUAGAAGGAAGUACUAUUU,0.0233 µM,0.0194 µM,–,–
CUAUCGCAAGGAUAUACAUGAGGAUCACCCAUGUGGAAGAAUGGCCCAAAUCUAACAUGUAGAAGGUGCUAAAA,0.0406 µM,0.0649 µM,–,–
CUAUGCGGAAUAGGAUAUUCGAUCAUGAGGAUAGAAGAAGGGUUACAUGAGGAUCACCCAUGUAUGCACAUGAGGAUCCCUUAG,0.221 µM,0.243 µM,–,–
CUAUUACGAGGAUAUGAUUUAAAUAACAUGAGGAUCACCCAUGUUUUUACGUUAUUAUGUUUAGAAGGCGUAUUGU,0.0501 µM,0.0314 µM,–,–
